# How the values were obtained:
# Toll-like receptor 7 = molecular target: T1, Toll-like receptor 7 (Homo sapiens, UniProt Q9NYK1); assay: Agonist activity at TLR7 in human cryopreserved PBMC assessed as induction of IFNalpha production measured after 24 hrs
# T1 sequence (Q9NYK1 whole entry): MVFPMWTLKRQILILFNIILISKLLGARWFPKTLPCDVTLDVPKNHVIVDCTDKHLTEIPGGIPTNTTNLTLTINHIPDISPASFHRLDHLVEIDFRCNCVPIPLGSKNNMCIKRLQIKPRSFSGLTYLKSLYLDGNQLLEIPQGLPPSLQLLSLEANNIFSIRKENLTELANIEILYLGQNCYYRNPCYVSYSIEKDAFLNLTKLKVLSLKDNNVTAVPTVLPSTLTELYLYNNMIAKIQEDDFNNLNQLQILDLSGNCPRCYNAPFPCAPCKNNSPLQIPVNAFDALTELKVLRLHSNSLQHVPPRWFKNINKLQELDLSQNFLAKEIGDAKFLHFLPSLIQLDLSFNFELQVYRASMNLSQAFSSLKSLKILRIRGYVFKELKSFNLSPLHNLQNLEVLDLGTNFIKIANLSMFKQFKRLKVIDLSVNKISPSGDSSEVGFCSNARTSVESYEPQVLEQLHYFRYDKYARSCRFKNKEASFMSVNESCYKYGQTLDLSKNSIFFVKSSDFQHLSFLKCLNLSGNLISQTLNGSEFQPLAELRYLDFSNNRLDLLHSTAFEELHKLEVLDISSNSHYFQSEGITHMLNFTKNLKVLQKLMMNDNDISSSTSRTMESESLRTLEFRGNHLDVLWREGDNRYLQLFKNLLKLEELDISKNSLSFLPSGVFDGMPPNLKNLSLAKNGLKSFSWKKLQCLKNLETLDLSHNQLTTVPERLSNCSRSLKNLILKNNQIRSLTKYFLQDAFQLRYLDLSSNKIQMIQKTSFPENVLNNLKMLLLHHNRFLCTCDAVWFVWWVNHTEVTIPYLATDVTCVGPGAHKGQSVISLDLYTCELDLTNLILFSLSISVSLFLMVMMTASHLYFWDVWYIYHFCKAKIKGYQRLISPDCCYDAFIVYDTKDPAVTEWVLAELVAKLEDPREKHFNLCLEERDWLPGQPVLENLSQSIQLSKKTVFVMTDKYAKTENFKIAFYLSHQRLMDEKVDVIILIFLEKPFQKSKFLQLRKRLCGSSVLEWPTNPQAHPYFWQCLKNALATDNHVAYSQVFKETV
# Procedure, shortened: (§1)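 Cryopreserved healthy-donor human PBMC, recovered 2 h at 37°C/5% CO2, then 100k cells/well in RPMI/10% FBS exposed 24 h at 37°C to a 10-point half-log dilution series (0.5% final DMSO). Supernatant IFNα-2a quantified by MSD electrochemiluminescence immunoassay. For the ratio, divided by the IL-12p40 EC50 from the same PBMC screen.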
# [1] = Cytotoxicity against human MT4 cells assessed as reduction in cell viability measured after 4 to 5 days by celltiter-glo assay; format: cell-based; conditions: time 4-5 day
# Toll-like receptor 8 = molecular target: T2, Toll-like receptor 8 (Homo sapiens, UniProt Q9NR97); assay: Agonist activity at TLR8 in human cryopreserved PBMC assessed as induction of IL-12p40 production measured after 24 hrs
# T2 sequence (Q9NR97 whole entry): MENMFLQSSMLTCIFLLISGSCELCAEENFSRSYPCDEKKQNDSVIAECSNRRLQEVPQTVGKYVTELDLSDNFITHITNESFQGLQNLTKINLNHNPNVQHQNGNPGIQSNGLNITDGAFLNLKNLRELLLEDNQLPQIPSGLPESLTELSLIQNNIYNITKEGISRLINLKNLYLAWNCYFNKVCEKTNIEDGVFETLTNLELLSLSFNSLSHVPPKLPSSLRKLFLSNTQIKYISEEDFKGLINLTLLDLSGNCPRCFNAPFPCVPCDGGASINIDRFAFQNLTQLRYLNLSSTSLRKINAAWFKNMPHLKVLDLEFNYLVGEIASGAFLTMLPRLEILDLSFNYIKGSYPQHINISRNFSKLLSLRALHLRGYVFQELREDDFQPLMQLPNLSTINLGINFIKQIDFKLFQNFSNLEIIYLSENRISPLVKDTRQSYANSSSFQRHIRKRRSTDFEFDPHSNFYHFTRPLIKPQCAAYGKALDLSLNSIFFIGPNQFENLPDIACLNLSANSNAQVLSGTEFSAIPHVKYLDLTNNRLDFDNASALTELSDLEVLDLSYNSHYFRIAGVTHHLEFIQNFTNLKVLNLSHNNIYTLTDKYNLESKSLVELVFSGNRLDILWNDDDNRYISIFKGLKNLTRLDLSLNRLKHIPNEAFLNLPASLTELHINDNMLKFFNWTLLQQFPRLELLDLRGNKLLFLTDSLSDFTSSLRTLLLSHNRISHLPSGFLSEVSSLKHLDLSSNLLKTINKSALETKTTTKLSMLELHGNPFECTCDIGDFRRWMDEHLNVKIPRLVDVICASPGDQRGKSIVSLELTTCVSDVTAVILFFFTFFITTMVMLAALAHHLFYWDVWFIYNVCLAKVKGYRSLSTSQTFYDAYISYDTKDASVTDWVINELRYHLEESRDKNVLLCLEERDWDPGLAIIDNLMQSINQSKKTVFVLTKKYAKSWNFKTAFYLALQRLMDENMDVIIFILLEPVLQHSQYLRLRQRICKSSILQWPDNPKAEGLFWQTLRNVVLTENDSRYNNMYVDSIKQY
# [2] = Selectivity index, ratio of CC50 for human MT4 cells to EC50 for TLR8 in human cryopreserved PBMC assessed as induction of IL-12p40 production
# [3] = Apparent permeability across apical to basolateral side in human Caco2 cells measured after 1 to 2 hrs by LC-MS/MS analysis; conditions: Caco-2
# [4] = Apparent permeability across basolateral to apical side in human Caco2 cells measured after 1 to 2 hrs by LC-MS/MS analysis; conditions: Caco-2
# [5] = Clearance in rat hepatic microsomes at 2 uM measured up to 60 mins in presence of NADPH generating system by LC-MS/MS analysis; format: ADME, Microsome; conditions: liver microsomes
# [6] = Clearance in dog hepatic microsomes at 2 uM measured up to 60 mins in presence of NADPH generating system by LC-MS/MS analysis; format: ADME, Canis lupus familiaris, Microsome; conditions: liver microsomes
# [7] = Clearance in cynomolgus monkey hepatic microsomes at 2 uM measured up to 60 mins in presence of NADPH generating system by LC-MS/MS analysis; format: ADME, Macaca fascicularis, Microsome; conditions: liver microsomes
# [8] = Clearance in human hepatic microsomes at 2 uM measured up to 60 mins in presence of NADPH generating system by LC-MS/MS analysis; format: ADME, Microsome; conditions: liver microsomes
# [9] = Drug metabolism in human hepatocytes assessed as core oxidation; format: ADME, cell-based, Hepatocyte
# [10] = Dissociation constant, pKa of the compound; format: physicochemical
# Homo sapiens = species on record: Homo sapiens; assay: Selectivity ratio of EC50 for TLR7 in human cryopreserved PBMC assessed as induction of IFNalpha production to EC50 for TLR8 in human cryopreserved PBMC assessed as induction of IL-12p40 production
# Procedure, shortened: as §1, with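 “immunoassay. Normalized to 10 µM GS-9620 positive and DMSO negative controls; EC50 from 4-parameter logistic fit.” for “immunoassay.”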
Structure (SMILES),EC50 (Toll-like receptor 7),EC50 (Toll-like receptor 8),CC50 [1],also measured
CCCC[C@H](CCO)Nc1nc(N)nc2cccnc12,> 50 µM,4.3 µM,–,–
CCCC[C@H](CN)Nc1nc(N)nc2cccnc12,> 50 µM,25 µM,–,–
CCCC[C@H](CO)Nc1cc(N)nc2ccccc12,> 50 µM,> 50 µM,–,–
CCCC[C@@H](Nc1nc(N)nc2cccnc12)C(=O)O,> 50 µM,> 50 µM,–,–
CCCCOc1nc(N)nc2cccnc12,> 50 µM,> 50 µM,–,–
CCCCCC[C@](C)(CO)Nc1nc(N)nc2cccnc12,> 50 µM,10 µM,3.6 µM,Ratio CC50/EC50 [2]: 0.4
CCC[C@](C)(CO)Nc1nc(N)nc2cccnc12,> 50 µM,2.4 µM,> 50 µM,Ratio CC50/EC50 [2]: >21
CCCC[C@@](C)(Nc1nc(N)nc2cc(F)cnc12)C(=O)O,> 50 µM,> 50 µM,> 50 µM,–
CCCC[C@@H](Nc1nc(N)nc2cccnc12)C(N)=O,> 50 µM,36 µM,–,–
CCCC[C@](C)(CO)Nc1nc(N)nc2cc(C)cnc12,> 50 µM,0.16 µM,23 µM,pKa [10]: 7.1; Ratio EC50 (Homo sapiens): > 185; Ratio CC50/EC50 [2]: 144; Papp A→B [3]: 31 ×10⁻⁶ cm/s; Papp B→A [4]: 29 ×10⁻⁶ cm/s; CLhep predicted at 2 µM [5]: 63.3 mL/min/kg; CLhep predicted at 2 µM [6]: 18.3 mL/min/kg; CLhep predicted at 2 µM [7]: 25 mL/min/kg; CLhep predicted at 2 µM [8]: 8.33 mL/min/kg
CCC[C@H](CO)Nc1nc(N)nc2cccnc12,> 50 µM,19 µM,–,–
CCCC[C@H](CO)Nc1nc(N)nc2ccccc12,> 50 µM,1.84 µM,–,pKa [10]: 8.2
CCCCC(CO)(CCCC)Nc1nc(N)nc2cccnc12,> 50 µM,> 50 µM,38 µM,–
CCCC[C@@H](Nc1nc(N)nc2cccnc12)C(=O)NC,> 50 µM,> 50 µM,–,–
CCCC[C@](C)(CO[C@@H]1O[C@H](C(=O)O)[C@@H](O)[C@H](O)[C@H]1O)Nc1nc(N)nc2cc(F)cnc12,> 50 µM,> 50 µM,> 50 µM,–
CCCC[C@H](CO)Nc1nc(N)nc2cccnc12,> 50 µM,0.79 µM,7.8 µM,pKa [10]: 6.8; Ratio CC50/EC50 [2]: 10
CCCC[C@@H](CO)Nc1cc(N)nc2ccccc12,> 50 µM,> 50 µM,–,–

# Now from value to molecule, other results behind:
EC50 (Toll-like receptor 7),EC50 (Toll-like receptor 8),Structure (SMILES),CC50 [1],also measured
> 50 µM,> 50 µM,C[C@](CO)(CCCCO)Nc1nc(N)nc2cc(F)cnc12,> 50 µM,–
2 µM,0.43 µM,CCC[C@@H](CO)Nc1nc(N)nc2cccnc12,–,–
> 30 µM,1.3 µM,CCCN(CCC)C(=O)C1=Cc2ccc(-c3ccc(C(=O)N4CCCC4)cc3)cc2N=C(N)C1 [MOTOLIMOD],–,–
> 50 µM,3.3 µM,CCCC[C@@](C)(CO)Nc1nc(N)nc2cc(F)cnc12,0.79 µM,Ratio CC50/EC50 [2]: 0.2
0.91 µM,0.42 µM,CCCC[C@@H](CO)Nc1nc(N)nc2cccnc12,–,–
5.1 µM,3.1 µM,CCCC(C)Nc1nc(N)nc2cccnc12 (stereo unspecified),–,–
> 20 µM,3.33 µM,CCCCC[C@H](CO)Nc1nc(N)nc2cccnc12,–,–
2.2 µM,1.9 µM,CCCCNc1nc(N)nc2cccnc12,–,–
7.9 µM,2.4 µM,CCCC[C@@](C)(CO)Nc1nc(N)nc2cccnc12,26 µM,Ratio CC50/EC50 [2]: 11; Papp A→B [3]: 32 ×10⁻⁶ cm/s; Papp B→A [4]: 31 ×10⁻⁶ cm/s; CLhep predicted at 2 µM [5]: 58.3 mL/min/kg; CLhep predicted at 2 µM [6]: 25 mL/min/kg; CLhep predicted at 2 µM [7]: 23.3 mL/min/kg; CLhep predicted at 2 µM [8]: 13.3 mL/min/kg; Drug metabolism [9]: Metabolite_Detected
20 µM,0.58 µM,CCCCC[C@](C)(CO)Nc1nc(N)nc2cccnc12,17 µM,Ratio CC50/EC50 [2]: 29
> 42 µM,0.27 µM,CCCC[C@](C)(CO)Nc1nc(N)nc2cc(Cl)cnc12,22 µM,pKa [10]: 6.4; CLhep predicted at 2 µM [5]: 56.7 mL/min/kg; CLhep predicted at 2 µM [6]: 30 mL/min/kg; CLhep predicted at 2 µM [7]: 23.3 mL/min/kg; CLhep predicted at 2 µM [8]: 16.7 mL/min/kg
0.57 µM,0.71 µM,CCCC[C@@H](CO)Nc1nc(N)nc2ccccc12,–,–
15 µM,0.17 µM,CCCC[C@](C)(CO)Nc1nc(N)nc2cccnc12,31 µM,Ratio EC50 (Homo sapiens): > 80; Ratio CC50/EC50 [2]: 182; Papp A→B [3]: 29 ×10⁻⁶ cm/s; Papp B→A [4]: 29 ×10⁻⁶ cm/s; CLhep predicted at 2 µM [5]: 58.3 mL/min/kg; CLhep predicted at 2 µM [6]: 23.3 mL/min/kg; CLhep predicted at 2 µM [7]: 21.7 mL/min/kg; CLhep predicted at 2 µM [8]: 13.3 mL/min/kg; Drug metabolism [9]: Metabolite_Detected

# — ChEMBL document CHEMBL4725242, “Discovery of GS-9688 (Selgantolimod) as a Potent and Selective Oral Toll-Like Receptor 8 Agonist for the Treatment of Chronic Hepatitis B” (J Med Chem, 2020)
